How the values were obtained:
GR = GR nuclear translocation, confocal microscopy in A549 cells; format: cell-based, human; conditions: 10 μM, 2 h
PR = PR selectivity, ARR3tk-luciferase reporter in PC3 cells transfected with hPR; format: cell-based, human; conditions: various concentrations, 16 h; 10 nM progesterone = 100%
In short: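 PR counter-screen in PC3 cells: 1 × 10^4 cells/well in 3% CSS DMEM for 24 h. Lipofection for 24 h with 50 ng hPR, 50 ng ARR3tk-luciferase, and 5 ng Renilla per well. Then 16 h exposure to 10 nM progesterone or test compound, and luciferase measurement.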

MR = MR selectivity, MMTV luciferase reporter in 293T cells transfected with pCMV-hMR; format: cell-based, human; conditions: various concentrations, 16 h; 10 nM aldosterone = 100%
In short: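 Human MR counter-screen. 293T cells were seeded at 1 × 10^4 cells/well in 3% CSS DMEM for 24 h. They were then lipofected for 24 h with 71 ng pCMV-hMR, 24 ng pGL4.36 MMTV-luc2P, and 5 ng Renilla. Next they were treated for 16 h with 10 nM aldosterone or test compound. Firefly luciferase read-out.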

RAW264.7 cells [1] = format: cell-based, mouse; conditions: 10 μM with 20 ng/mL LPS overnight
[2] = test system: AP-1-dependent transcription (GR transrepression); format: cell-based; conditions: Homo sapiens, HeLa, read-out: IC50, AP-1 Luc transrepression
In short: (§1)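 HeLa cells grown 24 h in 5% CSS DMEM, then lipofected for 24 h with 71 ng GRα, 5 ng Renilla, and 24 ng reporter (NF-κB-Luc or 5×AP-1-Luc). Cells were stimulated with TNF-α 5 ng/mL (NF-κB) or PMA 1 ng/mL (AP-1) plus test compound. Lysates were read by dual firefly/Renilla luciferase.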

RAW264.7 cells [3] = experiment: Real-time quantitative PCR in LPS-stimulated RAW264.7 cells; format: cell-based, mouse; conditions: RAW264.7, 20 ng/mL LPS, 10 μM, 18 h
In short: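 Mouse RAW264.7 macrophages (1 × 10^6 per well) were cultured 24 h in 3% CSS DMEM. They were then co-treated with 20 ng/mL LPS and 10 μM test compound for 18 h. Total RNA was reverse-transcribed and target transcripts were measured by SYBR Green qPCR, with GAPDH normalisation and 2^−ΔΔCt relative quantitation.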

AR = format: cell-based, human; conditions: various concentrations, 72 h; 10 nM DHT = 100%
[4] = test system: NF-κB-dependent transcription (GR transrepression); format: cell-based; conditions: Homo sapiens, HeLa, read-out: IC50, NF-κB Luc transrepression
In short: as §1

Structure (SMILES) | GR nuclear translocation (GR) | off-target activation effect on PR (PR) | off-target activation effect on MR (MR) | number of repressed genes (RNA-seq) (RAW264.7 cells [1]) | IC50 [2] [nM] | SOCS3 mRNA regulation (Q-PCR) (RAW264.7 cells [3]) | off-target activation effect on AR (AR) | IC50 [4] [nM]
CC(C)[C@H](NC(=O)C(C)(F)F)[C@H](Oc1ccc2c(cnn2-c2ccc(=O)n(C)c2)c1)c1ccccc1 [Azd9567] | promoted the translocation of GR from the cytoplasm to the nucleus |  |  |  |  |  |  | 
C[C@@H]1C[C@H]2[C@@H]3CCC4=CC(=O)C=C[C@]4(C)[C@@]3(F)[C@@H](O)C[C@]2(C)[C@@]1(O)C(=O)CO [Dex, dexamethasone] | promoted the translocation of GR from the cytoplasm to the nucleus | strong activation effects | strong activation effects | 117 | 48.8 ± 7.1 | downregulated only by HT-15 but not Dex | strong activation effects | 14 ± 2.19

— PMC8809242 (Acta Pharmacologica Sinica, 2022)
